# Activity calls are given as the source filed them. The rule behind the calls is not given here.
# Legend:
# [1] = molecular target: T1, Corticotropin-releasing factor receptor 1 (Homo sapiens, UniProt P34998); assay: Antagonist activity at human CRF-1 receptor; assay type: functional
# T1 sequence (P34998 whole entry): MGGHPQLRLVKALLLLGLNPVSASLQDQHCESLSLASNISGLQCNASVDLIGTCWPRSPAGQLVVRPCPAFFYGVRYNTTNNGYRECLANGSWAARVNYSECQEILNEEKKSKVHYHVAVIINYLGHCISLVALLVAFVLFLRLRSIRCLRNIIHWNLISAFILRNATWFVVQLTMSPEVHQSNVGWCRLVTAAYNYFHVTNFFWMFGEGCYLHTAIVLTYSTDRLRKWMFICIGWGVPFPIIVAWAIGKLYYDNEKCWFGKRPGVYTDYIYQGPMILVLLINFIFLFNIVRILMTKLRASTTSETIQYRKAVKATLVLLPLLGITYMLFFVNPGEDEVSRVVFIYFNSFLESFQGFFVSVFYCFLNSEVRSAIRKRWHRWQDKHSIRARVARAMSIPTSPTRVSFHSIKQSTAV
# [2] = Oral bioavailability in rat; assay type: ADME, organism-based; conditions: in vivo
# In short: (§1)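 Rat pharmacokinetics: compounds given iv (1 or 3 mg/kg) and po (5 or 10 mg/kg) in 2% Vitamin E TPGS (tocopheryl polyethylene glycol 1000 succinate). Plasma sampled over 24 h for Cmax, Tmax, AUC0–24 h, T1/2, clearance, Vss and oral bioavailability. Brain to plasma ratio also measured.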
# [3] = Drug uptake in rat adipose tissue assessed as radioactivity of labeled compound; assay type: ADME, tissue-based; conditions: in vivo
# [4] = Half life in rat at 5 mg/kg, po; assay type: ADME, organism-based; parameters: dose 5 mg/kg, route oral; conditions: in vivo
# [5] = Oral bioavailability in rat at 5 mg/kg; assay type: ADME, organism-based; conditions: in vivo; in short: as §1
# [6] = Tmax in rat at 5 mg/kg, po; assay type: ADME, organism-based; parameters: dose 5 mg/kg, route oral; conditions: in vivo; in short: as §1
# [7] = AUC (0 to 24 hrs) in rat at 5 mg/kg, po; assay type: ADME, organism-based; parameters: time < 24 hr, dose 5 mg/kg, route oral; conditions: plasma
# [8] = Ratio of drug level in brain to plasma of rat at 3 mg/kg, iv; assay type: ADME, organism-based; parameters: dose 3 mg/kg, route intravenous; conditions: read-out: BPR; in short: as §1
# [9] = AUC (0 to 24 hrs) in rat at 3 mg/kg, iv; assay type: ADME, organism-based; parameters: time < 24 hr, dose 3 mg/kg, route intravenous; conditions: plasma
# In short: (§2)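 Rat PK, intravenous arm of a paired iv/po study. Dosed in 2% Vitamin E TPGS (tocopheryl polyethylene glycol 1000 succinate). Parameters derived from plasma: Cmax, AUC0–24 h, terminal T1/2.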
# [10] = Half life in rat microsomes; assay type: ADME, Microsome
# In short: (§3)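 Stability in human or rat liver microsomes; half-life (T1/2, min) of compound turnover reported.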
# [11] = Clearance in rat at 3 mg/kg, iv; assay type: ADME, organism-based; parameters: dose 3 mg/kg, route intravenous; conditions: in vivo
# In short: (§4)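 Rat PK with paired iv and oral dosing, vehicle 2% Vitamin E TPGS. Clearance and Vss from the iv arm; oral bioavailability F from comparing exposure after oral and iv doses.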
# [12] = Ratio of drug level in brain to plasma of rat at 5 mg/kg, po; assay type: ADME, organism-based; parameters: dose 5 mg/kg, route oral; conditions: read-out: BPR; in short: as §1
# [13] = Clearance in rat at 5 mg/kg, po; assay type: ADME, organism-based; parameters: dose 5 mg/kg, route oral; conditions: in vivo
# [14] = Cmax in rat at 5 mg/kg, po; assay type: ADME, organism-based; parameters: dose 5 mg/kg, route oral; conditions: in vivo
# [15] = Bioavailability in rat at 3 mg/kg, […]; assay type: ADME, organism-based; conditions: in vivo; in short: as §4
# [16] = Tmax in rat at 3 mg/kg, iv; assay type: ADME, organism-based; parameters: dose 3 mg/kg, route intravenous; conditions: in vivo; in short: as §1
# [17] = Volume of distribution at steady state in rat at 3 mg/kg, iv; assay type: ADME, organism-based; parameters: dose 3 mg/kg, route intravenous; conditions: in vivo, read-out: Vdss; in short: as §1
# [18] = Half life in rat at 3 mg/kg, iv; assay type: ADME, organism-based; parameters: dose 3 mg/kg, route intravenous; conditions: in vivo; in short: as §2
# [19] = molecular target: T1, Corticotropin-releasing factor receptor 1; assay: Displacement of [125I]-sauvagine from human CRF-1 receptor expressed in human IMR-32 cells after 2 hrs by scintillation counting; assay type: cell-based
# In short: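 Competition binding against 125I-sauvagine on membrane preparations from IMR-32 human neuroblastoma cells, which express CRF-1 endogenously. Modified from a published method.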
# [20] = Half life in human microsomes; assay type: ADME, Microsome; in short: as §3
# [21] = test system: Rattus norvegicus; assay: Volume of distribution at steady state in rat at 5 mg/kg, po; assay type: ADME, organism-based; parameters: dose 5 mg/kg, route oral; conditions: in vivo; in short: as §1
# [22] = Cmax in rat at 3 mg/kg, iv; assay type: ADME, organism-based; parameters: dose 3 mg/kg, route intravenous; conditions: in vivo; in short: as §2
# [23] = test system: Rattus norvegicus; assay: Antihyperlocomotion activity in Wistar rat assessed as decrease in CRF-induced hyperlocomotion at 3 mg/kg, po administered 1 hr before CRF challenge measured after 1 hr; assay type: functional, organism-based; parameters: dose 3 mg/kg
# In short: (§5)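 Oral dosing in rats 1 h before an ICV CRF challenge of 0.3 μg, across a 1–30 mg/kg range. The read-out was locomotor movement time, compared against TPGS-vehicle rats given CRF and rats given vehicle without CRF.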
# [24] = test system: Rattus norvegicus; assay: Antihyperlocomotion activity in Wistar rat assessed as decrease in CRF-induced hyperlocomotion at 10 mg/kg, po administered 1 hr before CRF challenge measured after 1 hr; assay type: functional, organism-based; parameters: dose 10 mg/kg; in short: as §5
# [25] = molecular target: Corticotropin-releasing factor receptor 1 (Rattus norvegicus, UniProt P35353); assay: Displacement of [125I]-sauvagine from rat CRF-1 receptor expressed in rat cortical membrane after 2 hrs by scintillation counting; assay type: cell membranes
# Chain of Corticotropin-releasing factor receptor 1 (Rattus norvegicus, UniProt P35353) (P35353 whole entry): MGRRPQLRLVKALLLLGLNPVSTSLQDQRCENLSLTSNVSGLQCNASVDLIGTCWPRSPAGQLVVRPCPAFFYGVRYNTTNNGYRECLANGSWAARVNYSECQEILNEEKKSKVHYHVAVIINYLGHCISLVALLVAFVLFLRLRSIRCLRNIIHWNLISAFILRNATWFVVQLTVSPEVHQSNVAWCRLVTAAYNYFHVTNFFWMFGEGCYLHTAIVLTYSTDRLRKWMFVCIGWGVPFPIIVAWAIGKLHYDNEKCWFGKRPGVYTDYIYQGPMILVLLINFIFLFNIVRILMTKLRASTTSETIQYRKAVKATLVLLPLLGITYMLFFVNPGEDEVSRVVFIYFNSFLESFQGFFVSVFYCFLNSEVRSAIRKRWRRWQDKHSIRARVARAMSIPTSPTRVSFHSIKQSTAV
# In short: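 Displacement of [125I]-sauvagine binding from rat cortical membrane homogenate with increasing compound concentrations; Ki derived.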
# [26] = test system: Rattus norvegicus; assay: Decrease in restrained-stress induced ATCH release in plasma of Sprague-Dawley rat at 10 mg/kg, po pretreated with compound for 1 hr by radioimmunoassay; assay type: functional, organism-based; parameters: dose 10 mg/kg
# In short: (§6)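 Rats were dosed orally 1 h before a 10 min period of physical restraint, across a 1–30 mg/kg range. The read-out was plasma ACTH, compared against vehicle-treated stressed and unstressed rats.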
# [27] = test system: Rattus norvegicus; assay: Decrease in restrained-stress induced ATCH release in plasma of Sprague-Dawley rat at 3 mg/kg, po pretreated with compound for 1 hr by radioimmunoassay; assay type: functional, organism-based; parameters: dose 3 mg/kg; in short: as §6
# [28] = test system: Rattus norvegicus; assay: Ex vivo CRF-1 receptor occupancy in po dosed rat cortical homogenate assessed as inhibition of [I125]-sauvagine binding pretreated for 3 hrs; assay type: functional, organism-based
# In short: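 Rats dosed orally at 1, 3 and 10 mg/kg; cortex taken at 3 h for ex vivo binding. Specific [125I]-sauvagine binding compared with vehicle-treated rats to give ex vivo ID50.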
Compound,half-life [10] [min],Ki [19] [nM],half-life [20] [min],also measured
CCCC(CCC)N1CCn2nc(-c3ccc(Cl)cc3Cl)c3nc(C)cc1c32,–,–,–,Ki [1]: 4 nM
COCC(COC)Nc1nc(C)nc2c(-c3ccc(Cl)cc3Cl)c(C)nn12,–,–,–,Ki [1]: 2 nM
CCCN(CCC)c1c(C)ncc2c(-c3ccc(Cl)cc3Cl)cccc12,–,–,–,Ki [1]: 103 nM
CCC(CC)Oc1c(C)nc(-c2c(OC)cc(Cl)cc2OC)nc1OC,–,–,–,bioavailability [2]: 6%
CCC(CC)Nc1nc(C)c(-c2ccc(OC(F)(F)F)cc2O[14CH3])nc1OC,–,–,–,Drug uptake [3]: Active
CCc1nc(-c2ccc(Cl)cc2Cl)c(CC)nc1NC(CC)CC,4.2,4.1,17,half-life [4]: 294 min; bioavailability [5]: 83%; Tmax [6]: 78 min; AUC(0-t) at 24 h [7]: 4310 ng·h/mL; Kp [8]: 2.5; AUC(0-t) at 24 h [9]: 4310 ng·h/mL; clearance [11]: 16 mL/min/kg; Kp [12]: 2.5; CL/F [13]: 16 mL/min/kg; Cmax [14]: 627 ng/mL; bioavailability [15]: 83%; Tmax [16]: 78 min; Vd [17]: 6.5 L/kg; half-life [18]: 294 min; Vdss [21]: 6.5 L/kg; Cmax [22]: 627 ng/mL
CCc1nc(NC(CC)CC)c(Cl)nc1-c1ccc(Cl)cc1Cl,< 1,71,10,–
CCc1nc(-c2ccc(OC(C)C)cc2OC)c(CC)nc1NC(CC)CC,< 1,4.2,11,–
CCc1nc(N(CCOC)CCOC)c(CC)nc1-c1ccc(Cl)cc1Cl,< 1,128,2,–
CCCN(CC1CC1)c1nc(CC)c(-c2ccc(Cl)cc2Cl)nc1CC,4.2,19.2,12,–
CCc1nc(NC(CC)CC)c(OC)nc1-c1ccc(OC(F)F)cc1Cl,47,1.4,120,–
CCCN(CCC)c1cc(C)nc2c(-c3cnc(N(C)C)cc3C)c(C)nn12,–,–,–,"Activity [23]: Active; Activity [24]: Active; Ki [25]: 3.8 nM; Activity [26]: Active; Activity [27]: Active; IC50 [28]: 0.074 µg/mL; ED50 ([28]; po, read-out: ID50 (the source's name)): 7.2 mg/kg"
CCc1cc(OC)ccc1-c1nc(OC)c(NC(CC)CC)nc1CC,120,1.9,120,–
CCc1nc(-c2ccc(Cl)cc2Cl)c(CC)nc1SC(C)CC (stereo unspecified),4.1,401,17,–
CCc1nc(-c2ccc(Cl)cc2Cl)c(OC)nc1NC(CC)CC,11,8,42,–
CCC(CC)Nc1nc(C)c(-c2ccc(C(F)(F)F)cc2OC)nc1OC,120,1.3,120,–
CCc1nc(-c2cnc(OC)nc2OC)c(CC)nc1NC(CC)CC,< 1,17.2,7,–
CCc1nc(-c2ccc(OC)cc2O)c(CC)nc1NC(CC)CC,5.9,1180,18,–
CCCCc1nc(-c2ccc(Cl)cc2Cl)c(CC)nc1NC(CC)CC,4.2,3660,22,–
CCc1nc(-c2ccc(Cl)cc2Cl)c(CC)nc1NC(C)CN(C)C (stereo unspecified),< 1,489,7,–
CCc1nc(NC(CC)CC)c(C)nc1-c1ccc(Cl)cc1Cl,11,54,27,–
CCc1nc(-c2ccc(Cl)cc2Cl)c(CC)nc1CC(CC)CC,2.5,68,13,–

# From ChEMBL document CHEMBL1806459, “Discovery of N-(1-ethylpropyl)-[3-methoxy-5-(2-methoxy-4-trifluoromethoxyphenyl)-6-methyl-pyrazin-2-yl]amine 59 (NGD 98-2): an orally active corticotropin releasing factor-1 (CRF-1) receptor antagonist” (J Med Chem, 2011)
